Values after ≈ are worked out from the molar mass of the structure shown.
Key:
[1] = Membrane permeability in MDCK cells at 50 uM after 60 mins by LC-MS/MS analysis; assay type: ADME, cell-based, Canis lupus familiaris; conditions: dog, read-out: permeability
[2] = Half life in Sprague-Dawley rat at 5 mg/kg, po by LC-MS/MS analysis; assay type: ADME, organism-based; conditions: in vivo
Summary of the method: (§1)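 Male Sprague-Dawley rats (n = 2 or 3) dosed orally at 5 mg/kg in saline or water (5 mL/kg). Blood taken from the subclavian vein at 0.5, 1, 2, 4, 6 and 8 h; plasma separated by centrifugation, stored at -20 °C, and drug levels measured by LC-MS/MS. Values are mean ± SD (n = 3) or the average of two experiments.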

[3] = molecular target: T1, Beta-3 adrenergic receptor (Homo sapiens, UniProt P13945); experiment: Intrinsic activity at recombinant human beta3 adrenergic receptor expressed in CHO cells assessed as accumulation of cyclic AMP after 30 mins relative to isoproterenol; assay type: cell-based
Target sequence in this assay (P13945 whole entry, looked up): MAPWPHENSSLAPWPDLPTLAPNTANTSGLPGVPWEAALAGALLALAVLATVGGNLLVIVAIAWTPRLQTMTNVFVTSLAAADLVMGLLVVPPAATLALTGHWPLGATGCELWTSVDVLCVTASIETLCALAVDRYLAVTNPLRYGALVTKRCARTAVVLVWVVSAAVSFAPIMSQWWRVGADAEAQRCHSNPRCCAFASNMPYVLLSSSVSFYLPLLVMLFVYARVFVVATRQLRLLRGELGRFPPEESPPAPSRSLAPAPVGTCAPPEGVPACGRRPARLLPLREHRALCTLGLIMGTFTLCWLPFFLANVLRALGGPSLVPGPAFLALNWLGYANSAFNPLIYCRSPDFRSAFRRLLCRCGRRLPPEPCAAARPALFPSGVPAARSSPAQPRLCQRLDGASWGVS

[4] = Solubility of the compound at pH 1.2 buffer solution after 18 hrs by HPLC analysis; assay type: physicochemical
[5] = Intrinsic clearance in human liver microsomes at 1 uM in presence of NADPH by LC-MS/MS analysis; assay type: ADME, microsome
Summary of the method: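 Pooled mixed-gender human liver microsomes (0.5 mg/mL) in 100 mM potassium phosphate pH 7.4 with NADPH-regenerating mix plus UDP-GA, test compound 1 µM, 15 min at 37 °C. Acetonitrile stop, LC-MS/MS. k from the remaining fraction. CLint,u is scaled with 48.8 mg protein/g liver and 25.7 g liver/kg, and corrected by fu from equilibrium dialysis (1 µM, 0.5 mg/mL, 6 h, 37 °C).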

[6] = molecular target: T2, Beta-1 adrenergic receptor (Homo sapiens, UniProt P08588); experiment: Agonist activity at recombinant human beta1 adrenergic receptor expressed in CHO cells assessed as accumulation of cyclic AMP after 30 mins; assay type: cell-based
CYP2C19 = CYP2C19 (Homo sapiens, UniProt P33261); experiment: Inhibition of CYP2C19 (unknown origin) at 10 uM relative to control; assay type: ADME
CYP2B6 = molecular target: T3, CYP2B6 (Homo sapiens, UniProt P20813); experiment: Inhibition of CYP2B6 (unknown origin) at 10 uM relative to control; assay type: ADME
T3 sequence (P20813 whole entry): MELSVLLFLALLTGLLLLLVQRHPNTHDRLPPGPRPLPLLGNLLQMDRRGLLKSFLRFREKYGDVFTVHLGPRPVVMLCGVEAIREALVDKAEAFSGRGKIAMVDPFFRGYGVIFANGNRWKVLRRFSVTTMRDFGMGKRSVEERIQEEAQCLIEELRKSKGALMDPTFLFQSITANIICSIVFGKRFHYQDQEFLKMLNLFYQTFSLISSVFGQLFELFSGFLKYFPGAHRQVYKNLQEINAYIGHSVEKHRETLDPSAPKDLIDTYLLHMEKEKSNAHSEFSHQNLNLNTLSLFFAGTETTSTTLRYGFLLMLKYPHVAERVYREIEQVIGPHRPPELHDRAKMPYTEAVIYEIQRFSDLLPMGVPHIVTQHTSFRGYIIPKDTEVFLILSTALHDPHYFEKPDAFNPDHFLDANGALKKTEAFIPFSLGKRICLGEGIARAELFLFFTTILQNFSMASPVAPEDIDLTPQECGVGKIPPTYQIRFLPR

[7] = molecular target: T2, Beta-1 adrenergic receptor; experiment: Intrinsic activity at recombinant human beta1 adrenergic receptor assessed as accumulation of cyclic AMP after 30 mins relative to isoproterenol; conditions: 0.5 h
CYP1A2 = molecular target: T4, CYP1A2 (Homo sapiens, UniProt P05177); experiment: Inhibition of CYP1A2 (unknown origin) at 10 uM relative to control; assay type: ADME
T4 sequence (P05177 whole entry): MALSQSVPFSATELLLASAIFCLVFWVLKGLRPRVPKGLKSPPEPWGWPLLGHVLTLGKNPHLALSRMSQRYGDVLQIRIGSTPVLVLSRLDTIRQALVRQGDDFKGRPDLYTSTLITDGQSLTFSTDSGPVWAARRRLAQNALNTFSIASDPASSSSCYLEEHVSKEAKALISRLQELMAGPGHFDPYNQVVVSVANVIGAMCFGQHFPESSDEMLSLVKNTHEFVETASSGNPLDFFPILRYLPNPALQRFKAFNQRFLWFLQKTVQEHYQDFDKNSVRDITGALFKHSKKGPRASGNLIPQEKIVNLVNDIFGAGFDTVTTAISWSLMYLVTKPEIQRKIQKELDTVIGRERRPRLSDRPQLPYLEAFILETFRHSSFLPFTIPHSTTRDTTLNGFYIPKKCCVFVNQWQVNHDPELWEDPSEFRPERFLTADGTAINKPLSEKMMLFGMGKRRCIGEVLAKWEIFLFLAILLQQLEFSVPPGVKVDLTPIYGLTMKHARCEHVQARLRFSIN

[8] = Solubility of the compound at pH 6.8 buffer solution after 18 hrs by HPLC analysis; assay type: physicochemical
[9] = molecular target: T1, Beta-3 adrenergic receptor; experiment: Agonist activity at recombinant human beta3 adrenergic receptor expressed in CHO cells assessed as accumulation of cyclic AMP after 30 mins; assay type: cell-based
Target sequence in this assay (P13945 whole entry): as the sequence (P13945 whole entry, looked up) above

[10] = AUC in Sprague-Dawley rat at 5 mg/kg, po by LC-MS/MS analysis; assay type: ADME, organism-based; conditions: in vivo; summary of the method: as §1
Rattus norvegicus [11] = experiment: Cardiotoxicity in Sprague-Dawley rat assessed as decrease in mean blood pressure at 3 mg/kg, iv after 30 mins (reference value: 5.4 +/- 1.9%); assay type: toxicity, organism-based; set-up: scale not given: the % may be the effect or the level left; conditions: in vivo, 0.5 h
Rattus norvegicus [12] = experiment: Cardiotoxicity in Sprague-Dawley rat assessed as increase in mean blood pressure at 3 mg/kg, iv after 30 mins (reference value: 1 +/- 0.5%); assay type: toxicity, organism-based; conditions: in vivo, 0.5 h
CYP2C9 = CYP2C9 (Homo sapiens, UniProt P11712); experiment: Inhibition of CYP2C9 (unknown origin) at 10 uM relative to control; assay type: ADME
[13] = molecular target: T5, Alpha-1A adrenergic receptor (Homo sapiens, UniProt P35348); experiment: Intrinsic activity at recombinant human alpha1A adrenergic receptor expressed in HEK293 cells assessed as intercellular Ca mobilization by Fura-2AM dye-based fluorescence assay relative to norepinephrine; assay type: cell-based; conditions: read-out: Intrinsic activity
T5 sequence (P35348 whole entry): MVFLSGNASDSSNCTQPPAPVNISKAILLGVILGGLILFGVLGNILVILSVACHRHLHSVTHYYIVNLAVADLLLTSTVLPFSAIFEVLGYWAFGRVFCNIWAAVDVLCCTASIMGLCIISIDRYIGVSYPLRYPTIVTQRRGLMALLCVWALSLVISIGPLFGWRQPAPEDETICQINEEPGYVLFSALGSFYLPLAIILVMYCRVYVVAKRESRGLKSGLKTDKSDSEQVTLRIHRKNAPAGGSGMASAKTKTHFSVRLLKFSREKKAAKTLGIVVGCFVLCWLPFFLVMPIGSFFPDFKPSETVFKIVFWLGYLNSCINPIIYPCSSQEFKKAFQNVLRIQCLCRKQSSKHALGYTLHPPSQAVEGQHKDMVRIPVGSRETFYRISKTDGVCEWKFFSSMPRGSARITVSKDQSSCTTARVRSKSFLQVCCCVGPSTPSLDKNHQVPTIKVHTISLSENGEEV

Homo sapiens = organism: Homo sapiens; experiment: Selectivity ratio of EC50 for recombinant human alpha1A adrenergic receptor to EC50 for recombinant human beta3 adrenergic receptor

T2 sequence (P08588 whole entry): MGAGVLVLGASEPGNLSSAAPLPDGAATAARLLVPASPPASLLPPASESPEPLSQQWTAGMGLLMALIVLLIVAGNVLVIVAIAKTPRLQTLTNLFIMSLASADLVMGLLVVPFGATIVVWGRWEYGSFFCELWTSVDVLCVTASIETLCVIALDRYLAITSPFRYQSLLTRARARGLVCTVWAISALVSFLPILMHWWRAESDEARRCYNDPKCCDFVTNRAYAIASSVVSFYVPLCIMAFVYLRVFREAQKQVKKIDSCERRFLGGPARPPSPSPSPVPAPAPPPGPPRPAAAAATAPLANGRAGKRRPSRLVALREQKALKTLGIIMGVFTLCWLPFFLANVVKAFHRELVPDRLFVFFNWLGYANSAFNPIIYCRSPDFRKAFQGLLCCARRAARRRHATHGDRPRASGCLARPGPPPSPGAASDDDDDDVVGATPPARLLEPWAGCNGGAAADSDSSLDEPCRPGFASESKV
CYP2C19, sequence (P33261 whole entry): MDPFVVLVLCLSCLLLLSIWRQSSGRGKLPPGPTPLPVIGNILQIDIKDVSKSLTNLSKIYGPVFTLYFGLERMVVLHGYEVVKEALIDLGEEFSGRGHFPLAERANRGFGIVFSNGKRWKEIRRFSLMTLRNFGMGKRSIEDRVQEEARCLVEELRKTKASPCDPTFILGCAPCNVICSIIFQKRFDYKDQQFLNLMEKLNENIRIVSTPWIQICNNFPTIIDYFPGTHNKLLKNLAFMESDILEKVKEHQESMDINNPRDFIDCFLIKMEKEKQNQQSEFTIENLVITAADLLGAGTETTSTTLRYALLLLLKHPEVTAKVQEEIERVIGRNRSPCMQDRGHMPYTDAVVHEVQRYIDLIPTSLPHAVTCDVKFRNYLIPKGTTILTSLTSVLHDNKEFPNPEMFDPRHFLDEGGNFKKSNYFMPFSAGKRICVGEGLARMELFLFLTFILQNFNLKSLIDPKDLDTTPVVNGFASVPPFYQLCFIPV
CYP2C9, sequence (P11712 whole entry): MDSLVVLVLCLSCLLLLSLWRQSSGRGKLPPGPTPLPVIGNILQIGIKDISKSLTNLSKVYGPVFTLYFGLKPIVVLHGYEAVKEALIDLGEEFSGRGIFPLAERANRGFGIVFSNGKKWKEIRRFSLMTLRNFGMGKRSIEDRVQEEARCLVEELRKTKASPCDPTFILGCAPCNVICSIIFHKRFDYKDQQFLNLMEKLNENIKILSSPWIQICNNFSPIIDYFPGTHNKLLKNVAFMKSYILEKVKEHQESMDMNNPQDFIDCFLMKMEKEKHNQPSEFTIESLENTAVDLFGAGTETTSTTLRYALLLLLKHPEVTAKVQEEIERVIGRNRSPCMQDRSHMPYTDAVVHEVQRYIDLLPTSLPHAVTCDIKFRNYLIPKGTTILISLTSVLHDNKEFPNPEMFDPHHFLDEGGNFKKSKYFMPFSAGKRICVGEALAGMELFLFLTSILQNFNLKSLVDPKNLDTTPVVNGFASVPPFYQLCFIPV

Papp at 1 h, 50 µM [1]: 5 ×10⁻⁶ cm/s
half-life [2]: 3.01 h
Intrinsic activity [3]: 105%
solubility at 18 h [4]: 299 µM (≈ 133 µg/mL)
CLint scaled at 1 µM [5]: 57 mL/min/kg
EC50 [6]: > 10000 nM
inhibition at 10 µM (CYP2C19): < 34%
inhibition at 10 µM (CYP2B6): < 34%
Intrinsic activity [7]: 4%
inhibition at 10 µM (CYP1A2): < 34%
solubility at 18 h [8]: 278 µM (≈ 124 µg/mL)
EC50 [9]: 18 nM
AUC [10]: 312 ng·h/mL
inhibition at 10 µM (CYP2C9): < 34%
Emax [13]: 0%
Ratio EC50 (Homo sapiens): > 556
SMILES: Cc1n[nH]c2cc(OCCNC[C@H](O)c3cccc(NS(=O)(=O)C4CCC4)c3)ccc12
Activity (Rattus norvegicus [11]): 12.9%
Activity (Rattus norvegicus [12]): 2%

Source: ChEMBL document CHEMBL4049422, “Discovery of Novel Indazole Derivatives as Orally Available β3-Adrenergic Receptor Agonists Lacking Off-Target-Based Cardiovascular Side Effects” (J Med Chem, 2017)
